# Data as given in ChEMBL document CHEMBL1151786, “Triphenylmethylamides (TPMAs): Structure-activity relationship of compounds that induce apoptosis in melanoma cells” (Bioorg Med Chem Lett, 2008).
# Activity calls are given as the source filed them. The rule behind the calls is not given here.
# Legend:
# SK-MEL-5 = experiment: Growth inhibition of human SK-MEL-5 cells after 72 hrs by SRB assay; assay type: functional, cell-based; details: SK-MEL-5, 72 h
# Procedure, shortened: (§1)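 Melanoma cells were exposed to a range of compound concentrations for 72 h. Growth inhibition was read as biomass by sulforhodamine B staining. IC50 is the average of three separate occasions, given with standard deviation, from dose–response curves.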
# UACC-62 = experiment: Growth inhibition of human UACC62 cells after 72 hrs by SRB assay; assay type: functional, cell-based; details: UACC-62, 72 h; procedure, shortened: as §1
# HL-60 [1] = experiment: Antiproliferative activity against human HL60 cells after 72 hrs by SRB assay; assay type: functional, cell-based; details: HL-60, 72 h
# Procedure, shortened: (§2)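 Cancer cell lines were incubated with compound for 72 h. Growth or viability was measured by a method given in the supporting information. IC50 values are averages with standard deviations from three independent experiments.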
# PC-12 = experiment: Antiproliferative activity against rat PC12 cells after 72 hrs by SRB assay; assay type: functional, cell-based; details: PC-12, 72 h; procedure, shortened: as §2
# MCF7 = experiment: Antiproliferative activity against human MCF7 cells after 72 hrs by SRB assay; assay type: functional, cell-based; details: MCF7, 72 h; procedure, shortened: as §2
# U-937 [2] = experiment: Antiproliferative activity against human U937 cells after 72 hrs by SRB assay; assay type: functional, cell-based; details: U-937, 72 h; procedure, shortened: as §2
# HL-60 [3] = experiment: Cell cycle arrest in human HL60 cells assessed as accumulation at G1 phase at 20 uM after 6 hrs by flow cytometry using propidium iodide staining; assay type: functional, cell-based
# Procedure, shortened: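 HL-60 cells were treated for 6 h with 20 µM compound or with vehicle alone. They were then stained with propidium iodide and analysed by flow cytometry for the percentage of cells in G0/G1, S and G2/M.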
# [4] = Aqueous solubility in phosphate-buffered saline at pH 7.4; assay type: physicochemical; details: read-out: Stability
# U-937 [5] = experiment: Induction of early apoptosis in human U937 cells at 100 uM after 48 hrs by flow cytometry using FITC-conjugated annexin V and propidium iodide staining relative to control; assay type: functional
# Procedure, shortened: (§3)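 U-937 cells were exposed for 48 h to 100 µM compound or to vehicle. Cells were stained with FITC-conjugated Annexin V to detect phosphatidylserine externalization and with propidium iodide to test membrane integrity, then quantified by flow cytometry. Quadrants were scored, with Annexin V-positive/propidium iodide-negative taken as early apoptotic.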
# U-937 [6] = experiment: Induction of apoptosis in human U937 cells assessed as viable cells at 100 uM after 48 hrs by flow cytometry using FITC-conjugated annexin V and propidium iodide staining relative to control; assay type: functional; details: U-937, 48 h, read-out: Activity; procedure, shortened: as §3
# U-937 [7] = experiment: Induction of apoptosis in human U937 cells assessed as nonviable necrotic cells at 100 uM after 48 hrs by flow cytometry using FITC-conjugated annexin V and propidium iodide staining relative to control; assay type: functional; procedure, shortened: as §3
# U-937 [8] = experiment: Induction of late apoptosis in human U937 cells at 100 uM after 48 hrs by flow cytometry using FITC-conjugated annexin V and propidium iodide staining relative to control; assay type: functional; procedure, shortened: as §3
SMILES,IC50 (SK-MEL-5),IC50 (UACC-62),other results
COC(=O)[C@@H](Cc1ccccc1)NC(=O)CCC(c1ccccc1)(c1ccccc1)c1ccccc1,2.5 µM,40 µM,IC50 (HL-60 [1]): 6 µM; IC50 (PC-12): 74 µM; IC50 (MCF7): 6.1 µM; IC50 (U-937 [2]): 6.8 µM
O=C(NCCc1ccccc1)C(c1ccccc1)(c1ccccc1)c1cccs1,9 µM,13 µM,–
O=C(CCC(c1ccccc1)(c1ccccc1)c1ccccc1)NCCc1ccccc1,5.5 µM,50 µM,–
O=C(CC(c1ccccc1)(c1ccccc1)c1ccccc1)NCCc1ccccc1,17 µM,50 µM,–
O=C(NCCc1ccccc1)C1(c2ccccc2)c2ccccc2-c2ccccc21,20 µM,20 µM,–
COC(=O)[C@@H](Cc1ccccc1)NC(=O)C(c1ccc(OC)cc1)(c1ccc(OC)cc1)c1ccc(OC)cc1,49 µM,> 100 µM,–
COC(=O)[C@@H](Cc1ccccc1)NC(=O)C1(c2ccccc2)c2ccccc2-c2ccccc21,23 µM,27 µM,–
COc1ccc(C(C(=O)NCCc2ccccc2)(c2ccc(OC)cc2)c2ccc(OC)cc2)cc1,20 µM,> 100 µM,–
COc1ccc(C(C(=O)NCCc2ccccc2)(c2ccccc2)c2ccc(OC)cc2)cc1,14 µM,20 µM,Activity (HL-60 [3]): Active
COC(=O)[C@@H](Cc1ccccc1)NC(=O)C(c1ccccc1)(c1ccccc1)c1ccc(O)cc1,8.1 µM,21 µM,–
O=C(NCCc1ccccc1)C(c1ccccc1)(c1ccccc1)c1ccc(O)c(O)c1,4.2 µM,2.1 µM,solubility [4]: 80 µM; Activity (U-937 [5]): 23.17%; viability at 100 µM (U-937 [6]): 5.48%; Activity (U-937 [7]): 12.79%; Activity (U-937 [8]): 58.56%; Activity (HL-60 [3]): Active; IC50 (HL-60 [1]): 6.2 µM; IC50 (PC-12): 85 µM; IC50 (MCF7): 8.1 µM; IC50 (U-937 [2]): 5.9 µM
COC(=O)[C@@H](Cc1ccccc1)NC(=O)CCCC(c1ccccc1)(c1ccccc1)c1ccccc1,5.8 µM,45 µM,–

# Now from value to compound, other results behind:
IC50 (SK-MEL-5),SMILES,IC50 (UACC-62),other results
24 µM,COC(=O)[C@@H](Cc1ccccc1)NC(=O)C(c1ccccc1)(c1ccc(OC)cc1)c1ccc(OC)cc1,> 100 µM,–
13 µM,COC(=O)[C@@H](Cc1ccccc1)NC(=O)C(c1ccc(O)cc1)(c1ccc(O)cc1)c1ccc(O)cc1,27 µM,–
6.7 µM,COC(=O)[C@@H](Cc1ccccc1)NC(=O)C(c1ccccc1)(c1ccc(O)cc1)c1ccc(O)cc1,20 µM,–
8.6 µM,O=C(NCCc1ccccc1)C(c1ccccc1)(c1ccc(O)cc1)c1ccc(O)cc1,47 µM,–
8.1 µM,O=C(NCCc1ccccc1)C(c1ccccc1)(c1ccccc1)c1ccc(O)cc1,13 µM,–
29 µM,COc1ccc(C(C(=O)NCCc2ccccc2)(c2ccccc2)c2ccccc2)cc1,13 µM,Activity (HL-60 [3]): Active
5.4 µM,O=C(CCCC(c1ccccc1)(c1ccccc1)c1ccccc1)NCCc1ccccc1,26 µM,Activity (HL-60 [3]): Active
5.8 µM,O=C(NCCc1ccccc1)C(c1ccccc1)(c1ccccc1)c1ccccc1,8.3 µM,Activity (HL-60 [3]): Active; IC50 (HL-60 [1]): 7.7 µM; IC50 (PC-12): 31 µM; IC50 (MCF7): 7.1 µM; IC50 (U-937 [2]): 9.5 µM
36 µM,O=C(NCCc1ccccc1)C(c1ccc(O)cc1)(c1ccc(O)cc1)c1ccc(O)cc1,71 µM,–
12 µM,COC(=O)[C@@H](Cc1ccccc1)NC(=O)C(c1ccccc1)(c1ccccc1)c1cccs1,21 µM,–
5.1 µM,COC(=O)[C@@H](Cc1ccccc1)NC(=O)CC(c1ccccc1)(c1ccccc1)c1ccccc1,> 100 µM,–
5.7 µM,COC(=O)[C@@H](Cc1ccccc1)NC(=O)C(c1ccccc1)(c1ccccc1)c1ccccc1,14 µM,solubility [4]: 20 µM; Activity (HL-60 [3]): Active; IC50 (HL-60 [1]): 7.3 µM; IC50 (PC-12): 16 µM; IC50 (MCF7): 8 µM; IC50 (U-937 [2]): 7.2 µM
6.1 µM,COC(=O)[C@@H](Cc1ccccc1)NC(=O)C(c1ccccc1)(c1ccccc1)c1ccc(OC)cc1,27 µM,–
